Experimental data reported in ChEMBL document CHEMBL3351961, “In vitro antitumor activity evaluation of some 1,2,4-triazine derivatives bearing piperazine amide moiety against breast cancer cells” (Bioorg Med Chem, 2014).
Activity calls are given as the source filed them. No cut-off for these calls is given here.

Test system: MCF7
Test: Induction of apoptosis in human MCF7 cells assessed as necrotic cells level at cytotoxic IC50 level after 24 hrs by Annexin V/PI dual staining based flow cytometry (reference value: 3.66 %)
Format: functional
Details: not given

Compound	Activity [%]
COc1ccc(N2CCN(CC(=O)N3CCN(c4nnc(-c5ccc(C)cc5)c(-c5ccc(C)cc5)n4)CC3)CC2)cc1	26.7
COc1ccccc1N1CCN(CC(=O)N2CCN(c3nnc(-c4ccccc4)c(-c4ccccc4)n3)CC2)CC1	17.1
O=C(CN1CCN(c2ccc(Cl)cc2)CC1)N1CCN(c2nnc(-c3ccccc3)c(-c3ccccc3)n2)CC1	11.2
COc1cccc(N2CCN(CC(=O)N3CCN(c4nnc(-c5ccc(Cl)cc5)c(-c5ccc(Cl)cc5)n4)CC3)CC2)c1	24.5
O=C(CN1CCN(c2cccc(Cl)c2)CC1)N1CCN(c2nnc(-c3ccccc3)c(-c3ccccc3)n2)CC1	11.5
COc1ccccc1N1CCN(CC(=O)N2CCN(c3nnc(-c4ccc(C)cc4)c(-c4ccc(C)cc4)n3)CC2)CC1	28.2

Test system: MCF7
Test: Inhibition of DNA synthesis in human MCF7 cells at cytotoxic IC50 level after 24 hrs by 5-bromo-20-deoxy-uridine incorporation method
Format: functional
Details: not given
Method in brief: (§1)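 BrdU ELISA on MCF-7 seeded at 2 × 10^4 cells/well. Compounds given at IC50/2, IC50 and 2 × IC50 (from the XTT assay) for 24 h or 48 h. BrdU added for 2 h at 37 °C, then anti-BrdU-POD for 90 min, three PBS washes and colorimetric substrate. Untreated control absorbance set as 0% inhibition. Means of two independent experiments ± SD of four wells; cisplatin positive control.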

Compound	inhibition (INH) [%]
COc1ccc(N2CCN(CC(=O)N3CCN(c4nnc(-c5ccc(C)cc5)c(-c5ccc(C)cc5)n4)CC3)CC2)cc1	77.82
COc1ccccc1N1CCN(CC(=O)N2CCN(c3nnc(-c4ccccc4)c(-c4ccccc4)n3)CC2)CC1	76.35
O=C(CN1CCN(c2cccc(Cl)c2)CC1)N1CCN(c2nnc(-c3ccccc3)c(-c3ccccc3)n2)CC1	31.36

Test system: MCF7
Test: Induction of apoptosis in human MCF7 cells assessed as viable cells level at cytotoxic IC50 level after 24 hrs by Annexin V/PI dual staining based flow cytometry (reference value: 94.36 %)
Format: functional
Details: not given

Compound	Activity [%]
COc1ccc(N2CCN(CC(=O)N3CCN(c4nnc(-c5ccc(C)cc5)c(-c5ccc(C)cc5)n4)CC3)CC2)cc1	66.5
COc1ccccc1N1CCN(CC(=O)N2CCN(c3nnc(-c4ccccc4)c(-c4ccccc4)n3)CC2)CC1	82.5
O=C(CN1CCN(c2ccc(Cl)cc2)CC1)N1CCN(c2nnc(-c3ccccc3)c(-c3ccccc3)n2)CC1	76.4
COc1cccc(N2CCN(CC(=O)N3CCN(c4nnc(-c5ccc(Cl)cc5)c(-c5ccc(Cl)cc5)n4)CC3)CC2)c1	71.3
O=C(CN1CCN(c2cccc(Cl)c2)CC1)N1CCN(c2nnc(-c3ccccc3)c(-c3ccccc3)n2)CC1	76.9
COc1ccccc1N1CCN(CC(=O)N2CCN(c3nnc(-c4ccc(C)cc4)c(-c4ccc(C)cc4)n3)CC2)CC1	63.4

Test system: MCF7
Test: Inhibition of DNA synthesis in human MCF7 cells at 15.32 ug/ml after 48 hrs by 5-bromo-20-deoxy-uridine incorporation method
Format: functional
Details: MCF7, 48 h
Method in brief: (§2)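 MCF-7 seeded at 2 × 10^4 cells/well and exposed to compound for 48 h at the stated concentration. BrdU added for 2 h at 37 °C, then anti-BrdU-POD for 90 min, PBS washes and colorimetric substrate. Inhibition taken relative to untreated control absorbance (set as 0%). Means of two independent experiments ± SD of four wells.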

Compound	inhibition at 15.32 µg/mL [%]
COc1ccc(N2CCN(CC(=O)N3CCN(c4nnc(-c5ccc(C)cc5)c(-c5ccc(C)cc5)n4)CC3)CC2)cc1	76.7

Test system: MCF7
Test: Inhibition of DNA synthesis in human MCF7 cells at 2 times cytotoxic IC50 level after 48 hrs by 5-bromo-20-deoxy-uridine incorporation method
Format: functional
Details: not given
Method in brief: as §1

Compound	inhibition	inhibition (INH) [%]
COc1ccccc1N1CCN(CC(=O)N2CCN(c3nnc(-c4ccccc4)c(-c4ccccc4)n3)CC2)CC1	Active	–
O=C(CN1CCN(c2ccc(Cl)cc2)CC1)N1CCN(c2nnc(-c3ccccc3)c(-c3ccccc3)n2)CC1	–	62.34
O=C(CN1CCN(c2cccc(Cl)c2)CC1)N1CCN(c2nnc(-c3ccccc3)c(-c3ccccc3)n2)CC1	–	70.18

Test system: MCF7
Test: Induction of apoptosis in human MCF7 cells assessed as late apoptotic cells level at cytotoxic IC50 level after 24 hrs by Annexin V/PI dual staining based flow cytometry (reference value: 1.52 %)
Format: functional
Details: not given

Compound	Activity [%]
COc1ccc(N2CCN(CC(=O)N3CCN(c4nnc(-c5ccc(C)cc5)c(-c5ccc(C)cc5)n4)CC3)CC2)cc1	6.2
COc1ccccc1N1CCN(CC(=O)N2CCN(c3nnc(-c4ccccc4)c(-c4ccccc4)n3)CC2)CC1	0.4
O=C(CN1CCN(c2ccc(Cl)cc2)CC1)N1CCN(c2nnc(-c3ccccc3)c(-c3ccccc3)n2)CC1	10.3
COc1cccc(N2CCN(CC(=O)N3CCN(c4nnc(-c5ccc(Cl)cc5)c(-c5ccc(Cl)cc5)n4)CC3)CC2)c1	3.3
O=C(CN1CCN(c2cccc(Cl)c2)CC1)N1CCN(c2nnc(-c3ccccc3)c(-c3ccccc3)n2)CC1	9.4
COc1ccccc1N1CCN(CC(=O)N2CCN(c3nnc(-c4ccc(C)cc4)c(-c4ccc(C)cc4)n3)CC2)CC1	5.8

Test system: MCF7
Test: Inhibition of DNA synthesis in human MCF7 cells at 2 times cytotoxic IC50 level after 24 hrs by 5-bromo-20-deoxy-uridine incorporation method
Format: functional
Details: not given
Method in brief: as §1

Compound	inhibition (INH) [%]
COc1ccc(N2CCN(CC(=O)N3CCN(c4nnc(-c5ccc(C)cc5)c(-c5ccc(C)cc5)n4)CC3)CC2)cc1	88.52
COc1ccccc1N1CCN(CC(=O)N2CCN(c3nnc(-c4ccccc4)c(-c4ccccc4)n3)CC2)CC1	81.61
O=C(CN1CCN(c2cccc(Cl)c2)CC1)N1CCN(c2nnc(-c3ccccc3)c(-c3ccccc3)n2)CC1	41.48

Test system: MCF7
Test: Inhibition of DNA synthesis in human MCF7 cells at cytotoxic IC50 level after 48 hrs by 5-bromo-20-deoxy-uridine incorporation method
Format: functional
Details: not given
Method in brief: as §1

Compound	inhibition	inhibition (INH) [%]
COc1ccccc1N1CCN(CC(=O)N2CCN(c3nnc(-c4ccccc4)c(-c4ccccc4)n3)CC2)CC1	Active	–
O=C(CN1CCN(c2ccc(Cl)cc2)CC1)N1CCN(c2nnc(-c3ccccc3)c(-c3ccccc3)n2)CC1	–	52.05
O=C(CN1CCN(c2cccc(Cl)c2)CC1)N1CCN(c2nnc(-c3ccccc3)c(-c3ccccc3)n2)CC1	–	61.16

Test system: MCF7
Test: Inhibition of DNA synthesis in human MCF7 cells at 44.18 ug/ml after 48 hrs by 5-bromo-20-deoxy-uridine incorporation method
Format: functional
Details: MCF7, 48 h
Method in brief: as §2

Compound	inhibition at 44.18 µg/mL [%]
COc1ccccc1N1CCN(CC(=O)N2CCN(c3nnc(-c4ccc(C)cc4)c(-c4ccc(C)cc4)n3)CC2)CC1	78.7

Test system: MCF7
Test: Inhibition of DNA synthesis in human MCF7 cells at 0.5 times cytotoxic IC50 level after 24 hrs by 5-bromo-20-deoxy-uridine incorporation method
Format: functional
Details: not given
Method in brief: as §1

Compound	inhibition (INH) [%]
COc1ccc(N2CCN(CC(=O)N3CCN(c4nnc(-c5ccc(C)cc5)c(-c5ccc(C)cc5)n4)CC3)CC2)cc1	56.94
COc1ccccc1N1CCN(CC(=O)N2CCN(c3nnc(-c4ccccc4)c(-c4ccccc4)n3)CC2)CC1	22.44
O=C(CN1CCN(c2cccc(Cl)c2)CC1)N1CCN(c2nnc(-c3ccccc3)c(-c3ccccc3)n2)CC1	26.06

Test system: MCF7
Test: Inhibition of DNA synthesis in human MCF7 cells at 0.5 times cytotoxic IC50 level after 48 hrs by 5-bromo-20-deoxy-uridine incorporation method
Format: functional
Details: not given
Method in brief: as §1

Compound	inhibition	inhibition (INH) [%]
COc1ccccc1N1CCN(CC(=O)N2CCN(c3nnc(-c4ccccc4)c(-c4ccccc4)n3)CC2)CC1	Active	–
O=C(CN1CCN(c2ccc(Cl)cc2)CC1)N1CCN(c2nnc(-c3ccccc3)c(-c3ccccc3)n2)CC1	–	24.98
O=C(CN1CCN(c2cccc(Cl)c2)CC1)N1CCN(c2nnc(-c3ccccc3)c(-c3ccccc3)n2)CC1	–	56.59

Test system: MCF7
Test: Inhibition of DNA synthesis in human MCF7 cells at 30.63 ug/ml after 48 hrs by 5-bromo-20-deoxy-uridine incorporation method
Format: functional
Details: MCF7, 48 h
Method in brief: as §2

Compound	inhibition at 30.63 µg/mL [%]
COc1ccc(N2CCN(CC(=O)N3CCN(c4nnc(-c5ccc(C)cc5)c(-c5ccc(C)cc5)n4)CC3)CC2)cc1	86

Test system: MCF7
Test: Induction of apoptosis in human MCF7 cells assessed as early apoptotic cells level at cytotoxic IC50 level after 24 hrs by Annexin V/PI dual staining based flow cytometry (reference value: 0.46%)
Format: functional
Details: not given

Compound	Activity [%]
COc1ccc(N2CCN(CC(=O)N3CCN(c4nnc(-c5ccc(C)cc5)c(-c5ccc(C)cc5)n4)CC3)CC2)cc1	0.6
COc1ccccc1N1CCN(CC(=O)N2CCN(c3nnc(-c4ccccc4)c(-c4ccccc4)n3)CC2)CC1	0
O=C(CN1CCN(c2ccc(Cl)cc2)CC1)N1CCN(c2nnc(-c3ccccc3)c(-c3ccccc3)n2)CC1	2.1
COc1cccc(N2CCN(CC(=O)N3CCN(c4nnc(-c5ccc(Cl)cc5)c(-c5ccc(Cl)cc5)n4)CC3)CC2)c1	0.9
O=C(CN1CCN(c2cccc(Cl)c2)CC1)N1CCN(c2nnc(-c3ccccc3)c(-c3ccccc3)n2)CC1	2.2
COc1ccccc1N1CCN(CC(=O)N2CCN(c3nnc(-c4ccc(C)cc4)c(-c4ccc(C)cc4)n3)CC2)CC1	2.6

Test system: MCF7
Test: Inhibition of DNA synthesis in human MCF7 cells at 22.09 ug/ml after 48 hrs by 5-bromo-20-deoxy-uridine incorporation method
Format: functional
Details: MCF7, 48 h
Method in brief: as §2

Compound	inhibition at 22.09 µg/mL [%]
COc1ccccc1N1CCN(CC(=O)N2CCN(c3nnc(-c4ccc(C)cc4)c(-c4ccc(C)cc4)n3)CC2)CC1	78.5

Test system: MCF7
Test: Cytotoxicity against human MCF7 cells after 24 hrs by MTT assay
Format: functional, cell-based
Details: MCF7, 24 h, in the assay text read “XTT assay” for “MTT assay”
Method in brief: (§3)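 Cells grown in RPMI with fetal calf serum, penicillin/streptomycin, 37 °C, 5% CO2. Seeded 2 × 10^4 cells/well, then 24 h. Medium replaced with compound at 3.9–500 µg/ml (DMSO stocks diluted in medium, final DMSO under 0.1%). XTT read-out of mitochondrial activity: 3 h at 37 °C, OD 480 nm (reference 680 nm). IC50 by non-linear regression; duplicate experiments; cisplatin positive control.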

Compound	IC50 [µM]
COc1ccc(-c2nnc(N3CCN(C(=O)CN4CCN(c5ccccc5Cl)CC4)CC3)nc2-c2ccc(OC)cc2)cc1	> 814
O=C(CN1CCN(c2ccc([N+](=O)[O-])cc2)CC1)N1CCN(c2nnc(-c3ccc(Cl)cc3)c(-c3ccc(Cl)cc3)n2)CC1	> 790
COc1ccc(N2CCN(CC(=O)N3CCN(c4nnc(-c5ccc(C)cc5)c(-c5ccc(C)cc5)n4)CC3)CC2)cc1	53
COc1ccccc1N1CCN(CC(=O)N2CCN(c3nnc(-c4ccccc4)c(-c4ccccc4)n3)CC2)CC1	167
O=C(CN1CCN(c2ccc(Cl)cc2)CC1)N1CCN(c2nnc(-c3ccccc3)c(-c3ccccc3)n2)CC1	56.3
COc1cccc(N2CCN(CC(=O)N3CCN(c4nnc(-c5ccc(Cl)cc5)c(-c5ccc(Cl)cc5)n4)CC3)CC2)c1	149
O=C(CN1CCN(c2cccc(Cl)c2)CC1)N1CCN(c2nnc(-c3ccccc3)c(-c3ccccc3)n2)CC1	56.3
COc1ccccc1N1CCN(CC(=O)N2CCN(c3nnc(-c4ccc(C)cc4)c(-c4ccc(C)cc4)n3)CC2)CC1	59.4

Test system: MCF7
Test: Inhibition of DNA synthesis in human MCF7 cells at 61.26 ug/ml after 48 hrs by 5-bromo-20-deoxy-uridine incorporation method
Format: functional
Details: MCF7, 48 h
Method in brief: as §2

Compound	inhibition at 61.26 µg/mL [%]
COc1ccc(N2CCN(CC(=O)N3CCN(c4nnc(-c5ccc(C)cc5)c(-c5ccc(C)cc5)n4)CC3)CC2)cc1	88.9

Test system: not listed separately
Test: Cytotoxicity against mouse NIH/3T3 cells after 24 hrs by MTT assay
Format: cell-based
Details: NIH3T3, 24 h, in the assay text read “XTT assay” for “MTT assay”
Method in brief: as §3

Compound	IC50 [µM]
COc1ccc(-c2nnc(N3CCN(C(=O)CN4CCN(c5ccccc5Cl)CC4)CC3)nc2-c2ccc(OC)cc2)cc1	> 814
O=C(CN1CCN(c2ccc([N+](=O)[O-])cc2)CC1)N1CCN(c2nnc(-c3ccc(Cl)cc3)c(-c3ccc(Cl)cc3)n2)CC1	> 790
COc1ccc(N2CCN(CC(=O)N3CCN(c4nnc(-c5ccc(C)cc5)c(-c5ccc(C)cc5)n4)CC3)CC2)cc1	116
COc1ccccc1N1CCN(CC(=O)N2CCN(c3nnc(-c4ccccc4)c(-c4ccccc4)n3)CC2)CC1	444
O=C(CN1CCN(c2ccc(Cl)cc2)CC1)N1CCN(c2nnc(-c3ccccc3)c(-c3ccccc3)n2)CC1	113
COc1cccc(N2CCN(CC(=O)N3CCN(c4nnc(-c5ccc(Cl)cc5)c(-c5ccc(Cl)cc5)n4)CC3)CC2)c1	202
O=C(CN1CCN(c2cccc(Cl)c2)CC1)N1CCN(c2nnc(-c3ccccc3)c(-c3ccccc3)n2)CC1	178
COc1ccccc1N1CCN(CC(=O)N2CCN(c3nnc(-c4ccc(C)cc4)c(-c4ccc(C)cc4)n3)CC2)CC1	133
